Entries after “also recorded” stand apart in the source; their conditions may differ. Read-outs that look alike come from different tables or passages of the source.
How the values were obtained:
[1] = tested on: advanced solid tumors; experiment: Antitumor activity per RECIST v1.1; assay type: in vivo, human
In short: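 Open-label phase I/Ib in adults (≥18 y, ECOG ≤2, RECIST-measurable disease, progressed on or intolerant to standard care). The TLR-7 agonist, 100-600 μg, was given intratumorally on days 1 and 15 of 28-day cycles 1-2 and 5-6, with a pause in cycles 3-4. Combination patients also received anti-PD-1 antibody 400 mg IV over 30 min Q4W. ORR and DCR (CR+PR+SD) are given with 90% Clopper–Pearson exact CIs. PFS uses Kaplan–Meier with median, 90% CI and landmark rates.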

[2] = tested on: advanced solid tumors; experiment: Antitumor activity per iRECIST; assay type: in vivo, human; conditions: all patients, groups pooled
In short: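 Adults with advanced solid tumours received the TLR-7 agonist intratumorally, 100-600 μg on days 1 and 15 of 28-day cycles 1-2 and 5-6, alone or with anti-PD-1 antibody 400 mg IV Q4W. Response was assessed per iRECIST. iORR and iDCR are given with 90% Clopper–Pearson exact CIs. iPFS was estimated by Kaplan–Meier with median, 90% CI and 3-24-month rates, summarised by treatment group.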

[3] = Serum pharmacokinetics after intratumoral LHC165, LC-MS/MS, non-compartmental; assay type: in vivo, human
In short: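 Serum concentrations of the TLR-7 agonist were measured by validated LC-MS/MS after intratumoral dosing at 100-600 μg Q2W. Dosing was alone or with anti-PD-1 antibody 400 mg IV Q4W. Parameters (Cmax, AUClast, terminal t½) were derived by non-compartmental analysis on C1D1 and C2D15. Geometric CV% was reported.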

[4] = Aluminum level monitoring; assay type: in vivo, human; conditions: for Aluminum level, mean (standard deviation): baseline 0.26 (0.088)
[5] = tested on: adult patients with advanced solid tumors; experiment: Dose escalation: DLT, MTD and recommended dose for expansion; assay type: in vivo, human
In short: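 Escalation was guided by an adaptive Bayesian hierarchical logistic regression model with escalation-with-overdose-control. Dosing started at 100 μg and tested 100, 200, 400 and 600 μg intratumoral TLR-7 agonist biweekly, alone or with anti-PD-1 antibody 400 mg IV on day 1 of each 28-day cycle. AEs were graded by CTCAE v4.03. All treated patients formed the safety set. Data cut-off was 30 June 2022.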

[6] = tested on: adult patients with advanced solid tumors
[7] = tested on: patients with solid tumors; conditions: IT; including grade 3/4 cytokine release syndrome, pyrexia, fatigue, chills, decreased lymphocyte count, nausea, injection-site pain; cited from earlier work
[8] = tested on: advanced anaplastic thyroid carcinoma; conditions: immune-related response criteria; cited from earlier work
[9] = RECIST v1.1, all patients N = 45 (SA and combination groups pooled)
[10] = RECIST v1.1, all patients, groups pooled
[11] = RECIST v1.1, by treatment group
[12] = RECIST v1.1, by treatment group (SA n = 21; combination n = 24)
[13] = all grades, all patients N = 45 (SA and combination groups pooled)
[14] = all grades, by treatment group (SA n = 21; combination n = 24)
[15] = grade ≥3, all patients N = 45 (SA and combination groups pooled)
[16] = grade ≥3, by treatment group (SA n = 21; combination n = 24)
[17] = overall, 45 patients, groups pooled

Cc1cc(OCCOCCC(F)(F)P(=O)(O)O)ccc1CCc1cnc2c(N)nc3cc(CCC(=O)O)ccc3c2c1 [LHC165]
Median PFS ([1]; RECIST v1.1, Kaplan–Meier, by treatment group, listed as LHC165 SA): 1.4 months | Best overall response: CR [1, 9]: 0 n (%) | Best overall response: PD [1, 9]: 27 (60.0) n (%) | Best overall response: PR [1, 9]: 3 (6.7) n (%) | Best overall response: SD [1, 9]: 5 (11.1) n (%) | Best overall response: Unknown [1, 9]: 10 (22.2) n (%) | DCR (CR + PR + SD) [1, 9]: 8 (17.8) n (%) | ORR (CR + PR) [1, 9]: 3 (6.7) n (%) | DCR / disease control [1, 10]: 17.8% | ORR (CR + PR) across all tumor types [1, 10]: 6.7% | Best overall response PD [1, 11]: 66.7% | Best overall response PR [1, 11]: 4.8% | Best overall response unknown (UNK) [1, 11]: 28.6% | Best overall response: CR [1, 12]: 0 n (%) | Best overall response: PD [1, 12]: 14 (66.7) n (%) | Best overall response: PR [1, 12]: 1 (4.8) n (%) | Best overall response: SD [1, 12]: 0 n (%) | Best overall response: Unknown [1, 12]: 6 (28.6) n (%) | DCR (CR + PR + SD) [1, 12]: 1 (4.8) n (%) | ORR (CR + PR) [1, 12]: 1 (4.8) n (%) | DOR, median (range) ([1]; RECIST v1.1, responders by treatment group): 3.81 (3.8-3.8) months | DOR, median (range) ([1]; RECIST v1.1, responders, all patients (SA and combination groups pooled)): 13.77 (3.8-29.7) months | Overall median PFS ([1]; all patients, groups pooled): 1.7 months | Patients who discontinued study treatment due to progressive disease ([1]; by treatment group): 71.4% | Overall median immune-related PFS (iPFS) [2]: 1.7 months | Dose dependence of Cmax and AUClast ([3]; 100-600 μg IT): increased in a dose-dependent manner | Accumulation in serum LHC165 after multiple IT injections ([3]; Cmax and AUClast between C1D1 and C2D15 comparable): No accumulation | Drug–drug interaction between LHC165 and spartalizumab ([3]; comparable exposure between SA and combination groups): No evidence of drug–drug interaction | AEs specific to aluminum toxicity ([4]; LHC165 adsorbed to aluminum hydroxide): No AEs specific to aluminum toxicity were reported | Aluminum level, mean (standard deviation) ([4]; cycle 1 day 15 (C1D15)): 0.24 (0.087) μmol/L | Aluminum level, mean (standard deviation) ([4]; end of treatment): 0.30 (0.128) μmol/L | Maximum observed aluminum value during the study ([4]; mild elevation levels >1.85 μmol/L): 0.520 µmol | MTD ([5]; LHC165 100-600 μg biweekly IT, SA and with spartalizumab 400 mg Q4W): No maximum tolerated dose was reached; also recorded: not reached | Recommended dose for expansion (RDE) ([5]; biweekly IT, as SA and in combination with spartalizumab 400 mg Q4W): 600 µg | DLTs observed during dose escalation ([5]; combination: two episodes of grade 3 pancreatitis at LHC165 400 μg): No DLTs | Patients with at least one AE of any grade, regardless of relationship with LHC165 or spartalizumab ([6]; 40 of 45 patients, SA and combination groups pooled): 88.9% | Most common non-SAE: anemia ([6]; 45 patients, groups pooled): 24.4% | Most common non-SAE: pyrexia ([6]; 45 patients, groups pooled): 37.8% | Patients with at least one SAE, regardless of relationship ([6]; 45 patients, groups pooled): 22.2% | SAE suspected to be related to LHC165 and spartalizumab: grade 3 pancreatitis ([6]; 45 patients, groups pooled): 2.2% | SAE suspected to be related to the study drug: grade 3 pancreatitis, number of patients ([6]; 45 patients, groups pooled): 1 n | Patients with treatment-related AEs (TRAEs, all grades) ([6]; across all dose levels, 16 of 45 patients, groups pooled): 35.6% | Patients with non-SAEs (≥10%) ([6]; across all dose levels, 40 of 45 patients, groups pooled): 88.9% | Drug-related AE: asthenia ([6]; all 45 patients, groups pooled): 4.4% | Drug-related AE: chills ([6]; all 45 patients, groups pooled): 11.1% | Drug-related AE: pruritus ([6]; all 45 patients, groups pooled): 13.3% | Drug-related AE: pyrexia ([6]; all 45 patients, groups pooled): 22.2% | Asthenia, treatment-related AE [6, 13]: 2 (4.4) n (%) | Chills, treatment-related AE [6, 13]: 5 (11.1) n (%) | Pruritus, treatment-related AE [6, 13]: 6 (13.3) n (%) | Pyrexia, treatment-related AE [6, 13]: 10 (22.2) n (%) | TRAEs leading to discontinuation: pancreatitis [6, 13]: 1 (2.2) n (%) | ≥1 AE suspected to be related to LHC165 or spartalizumab [6, 13]: 16 (35.6) n (%) | Asthenia, treatment-related AE [6, 14]: 0 n (%) | Chills, treatment-related AE [6, 14]: 1 (4.8) n (%) | Pruritus, treatment-related AE [6, 14]: 0 n (%) | Pyrexia, treatment-related AE [6, 14]: 2 (9.5) n (%) | TRAEs leading to discontinuation: pancreatitis [6, 14]: 0 n (%) | ≥1 AE suspected to be related to LHC165 or spartalizumab [6, 14]: 2 (9.5) n (%) | Patients with one or more TRAE ([6]; by treatment group (2 of 21; 14 of 24)): 9.5% | Patients with at least one treatment permanent discontinuation by reason: adverse event ([6]; by treatment group (SA n = 21; combination n = 24)): 2 (9.5) n (%) | Patients who discontinued study treatment due to AE ([6]; by treatment group, SA: hypotension, not related, combination: pancreatitis, DLT): 4.8% | Patients who discontinued study treatment due to death ([6]; by treatment group, not related to treatment (respiratory failure; fatal septic shock)): 4.8% | Asthenia, treatment-related AE [6, 15]: 0 n (%) | Chills, treatment-related AE [6, 15]: 0 n (%) | Pruritus, treatment-related AE [6, 15]: 0 n (%) | Pyrexia, treatment-related AE [6, 15]: 0 n (%) | TRAEs leading to discontinuation: pancreatitis [6, 15]: 1 (2.2) n (%) | ≥1 AE suspected to be related to LHC165 or spartalizumab [6, 15]: 0 n (%) | Asthenia, treatment-related AE [6, 16]: 0 n (%) | Chills, treatment-related AE [6, 16]: 0 n (%) | Pruritus, treatment-related AE [6, 16]: 0 n (%) | Pyrexia, treatment-related AE [6, 16]: 0 n (%) | TRAEs leading to discontinuation: pancreatitis [6, 16]: 0 n (%) | ≥1 AE suspected to be related to LHC165 or spartalizumab [6, 16]: 0 n (%) | AE leading to dose interruption or dose adjustment: aspartate aminotransferase increased [6, 17]: 4.4% | Patients with at least one AE leading to dose interruption or dose adjustment [6, 17]: 11.1% | Patients with at least one AE leading to treatment discontinuation [6, 17]: 4.4% | AEs leading to dose interruption or dose adjustment, each of: alanine aminotransferase increased, fatigue, gastroesophageal reflux disease, hyponatremia, suspected COVID-19 ([6]; overall, 45 patients, groups pooled, each term): 2.2%

CCCCCCCCCCCCCCCCCC(=O)NCCCCOn1c(CCCC)nc2c(N)nc3ccccc3c21 [MEDI9197]
Toxicities [7]: tolerable toxicities

B1: spartalizumab: humanized immunoglobulin G4 (IgG4) anti-programmed cell death protein-1 (anti–PD-1) monoclonal antibody (antibody, chains of the INN, looked up, V domains shown)
VH: EVQLVQSGAEVKKPGESLRISCKGSGYTFTTYWMHWVRQATGQGLEWMGNIYPGTGGSNFDEKFKNRVTITADKSTSTAYMELSSLRSEDTAVYYCTRWTTGTGAYWGQGTTVTVSS
VL: EIVLTQSPATLSLSPGERATLSCKSSQSLLDSGNQKNFLTWYQQKPGQAPRLLIYWASTRESGVPSRFSGSGSGTDFTFTISSLEAEDAATYYCQNDYSYPYTFGQGTKVEIK
Overall response rate (ORR) [8]: 24%
